Data set [1] deals with Staphylococcus aureus. Put plainly: Antimicrobial activity against mepA overexpressing Staphylococcus aureus SA-K2886 by microdilution method. It counts as organism-based. Particulars: in vivo. The gist of the method: (§1)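 CLSI broth microdilution MIC of the compound alone in norA-deleted strains. SA-K2885 carries empty pALC2073 and SA-K2886 carries pALC2073-mepA (xyl/tetO promoter). 0.05 µg/mL tetracycline was present throughout to induce.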
In general terms: Dilution methods test growth across graded concentrations, often in twofold steps.

Data set [2] has as its system Staphylococcus aureus. Put plainly: Antimicrobial activity against mepA deficient Staphylococcus aureus SA-K2885 by microdilution method. It counts as organism-based. As to conditions: in vivo. In short, it runs like this:
as §1

For `CC[n+]1c(-c2ccccc2)c2cc(N)ccc2c2ccc(N)cc21.[Br-]` [HOMIDIUM BROMIDE], the MIC in the data set on Staphylococcus aureus [1] was 25 µg/mL; against Staphylococcus aureus [2], 0.63 µg/mL.
